Activity calls are given as the source filed them.
Experiments:
[1] = AUC (0 to infinity) in Sprague-Dawley rat at 4 mg/kg, iv; format: ADME, organism-based; set-up: time infinity, dose 4 mg/kg, route intravenous; conditions: plasma
Outline: (§1)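 Male specific-pathogen-free Sprague-Dawley rats (200-300 g), n = 3; single slow tail-vein bolus of 20% 2-hydroxypropyl-β-cyclodextrin formulation (pH 8.0) at 2 ml/kg. Plasma sampled from orbital plexus at 7 min, 20 min, 1, 3, 8, 24 and 31 h; LC-MS/MS (LLOQ 1 ng/ml); noncompartmental analysis of individual plasma profiles.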

[2] = tested on: Hepatitis C virus; assay: Inhibition of HCV 1b isolate con1 NS3/4A protease using RetS1 as a substrate by fluorescence resonance energy transfer cleavage assay
[3] = Ratio of AUC (0 to 31 hrs) in Sprague-Dawley rat adrenal gland to AUC (0 to 31 hrs) in Sprague-Dawley rat plasma at 40 mg/kg, po administered as single dose; format: ADME, organism-based; set-up: dose 40 mg/kg, route oral
Outline: (§2)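 Male specific-pathogen-free Sprague-Dawley rats (200–300 g), three per group, single gastric intubation at 2 ml/kg of a vitamin E TPGS–PEG 400 solution; food and water ad libitum. Plasma sampled 30 min to 31 h; tissues dissected from oral groups. LC-MS/MS (LLOQ 1 ng/ml plasma, 5 ng/g tissue); noncompartmental analysis; ratios from mean of three rats.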

[4] = AUC (0 to 24 hrs) in Sprague-Dawley rat at 40 mg/kg, po; format: ADME, organism-based; set-up: time < 24 hr, dose 40 mg/kg, route oral; conditions: plasma
Outline: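 Male specific-pathogen-free Sprague-Dawley rats (200-300 g), three per group; single gastric intubation of vitamin E TPGS-polyethylene glycol 400 solution at 2 ml/kg. Plasma taken from orbital plexus at 0.5, 1, 2, 4, 8, 24 and 31 h; LC-MS/MS (LLOQ 1 ng/ml); noncompartmental analysis; rats fed and watered ad libitum.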

[5] = Ratio of AUC (0 to 31 hrs) in Sprague-Dawley rat kidney to AUC (0 to 31 hrs) in Sprague-Dawley rat plasma at 40 mg/kg, po administered as single dose; format: ADME, organism-based; set-up: dose 40 mg/kg, route oral; outline: as §2
[6] = Total plasma clearance in Sprague-Dawley rat at 4 mg/kg, iv; format: ADME, organism-based; set-up: dose 4 mg/kg, route intravenous
Outline: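 Male SPF Sprague-Dawley rats (200–300 g), n=3. Single slow i.v. tail-vein bolus at 4 mg/kg (2 ml/kg) in 20% hydroxypropyl-β-cyclodextrin, pH 8.0. Plasma sampled 7 min to 31 h, measured by LC-MS/MS (LLOQ 1 ng/ml). Noncompartmental analysis.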

[7] = tested on: Hepatitis C virus; assay: Antiviral activity against Hepatitis C virus 1b isolate con1 infected in human HuH7 cells assessed as viral RNA level after 72 hrs by quantitative reverse transcriptase PCR; format: functional, organism-based, Hepacivirus hominis; conditions: Con1, Huh-7, 72 h
Outline: (§3)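 Replicon cells (Huh7-Luc at 3,000/well; con1b S2204I or 1a H77 P1496L/S2204I at 6,000/well) exposed to a dilution range for 72 h in 0.5% DMSO without G418. Lysates reverse transcribed 30 min at 42°C with an HCV 5′UTR primer and an RPL13A control. Inhibition from threshold-cycle difference versus mock; EC50 taken from the dose-response curve.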

[8] = AUC (0 to 24 hrs) in Sprague-Dawley rat at 4 mg/kg, iv; format: ADME, organism-based; set-up: time < 24 hr, dose 4 mg/kg, route intravenous; conditions: plasma; outline: as §1
[9] = Cytotoxicity against staphylococcal enterotoxin B-stimulated human PBMC cells; format: cell-based
[10] = Cytotoxicity against human HuH7 cells infected with Hepatitis C virus subtype 1b after 3 to 4 days by resazurin proliferation assay; format: cell-based, Huh-7
Outline: (§4)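 Human cell lines in DMEM with 10% heat-inactivated FBS and 2 mM L-glutamine (replicon cells plus 0.75 mg/ml G418 in maintenance). Exposed to compound for 3 to 4 days; resazurin fluorescence read-out. CC50 from inhibition curves.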

[11] = Cytotoxicity against human MRC5 cells after 3 to 4 days by resazurin proliferation assay; format: cell-based; outline: as §4
[12] = Cytotoxicity against human Saos2 cells after 3 to 4 days by resazurin proliferation assay; format: cell-based, SAOS-2; outline: as §4
[13] = tested on: Hepatitis C virus; assay: Antiviral activity against Hepatitis C virus in presence of 1 mg/ml alpha-1 acid glycoprotein and 40 mg/ml human serum albumin
[14] = Inhibition of HCV 1a H77 NS3/4A protease using RetS1 as a substrate by fluorescence resonance energy transfer cleavage assay
[15] = Ratio of AUC (0 to 31 hrs) in Sprague-Dawley rat thymus to AUC (0 to 31 hrs) in Sprague-Dawley rat plasma at 40 mg/kg, po administered as single dose; format: ADME, organism-based; set-up: dose 40 mg/kg, route oral; outline: as §2
[16] = Tmax in Sprague-Dawley rat plasma at 40 mg/kg, po upto 31 hrs; format: ADME, organism-based; set-up: dose 40 mg/kg, route oral
Outline: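 Male SPF Sprague-Dawley rats (200–300 g), three per group. Oral gavage at 40 mg/kg (2 ml/kg) in TPGS–PEG400 solution. Plasma sampled 0.5–31 h, measured by LC-MS/MS (LLOQ 1 ng/ml). Noncompartmental analysis.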

[17] = tested on: Hepatitis C virus; assay: Antiviral activity against Hepatitis C virus 1b infected in human HuH7 cells assessed as viral RNA level after 72 hrs by quantitative reverse transcriptase PCR; format: functional, organism-based, Hepacivirus hominis; conditions: genotype 1b, Huh-7, 72 h; outline: as §3
[18] = tested on: Hepatitis C virus; assay: microbe, parasite or virus in culture
[19] = tested on: HepG2; assay: Cytotoxicity against human HepG2 cells upto 42 uM after 3 to 4 days by resazurin proliferation assay; format: cell-based; outline: as §4
[20] = tested on: West Nile virus; assay: Antiviral activity against West Nile virus NY99/1 infected in green monkey Vero cells inhibition of virus-induced cytopathic effect at 10 to 100 uM; format: functional, organism-based
Outline: (§5)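 Cytopathic effect inhibition assay: BVDV-NADL in MDCK cells; WNV-NY99/1 in Vero cells. Highest concentration tested 10 to 100 μM.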

[21] = tested on: Hepatitis C virus; assay: Antiviral activity against HCV 1b infected in human HuH7 cells assessed as effect on cell viability upto 5 weeks; format: functional, organism-based; conditions: Hepacivirus hominis; genotype 1b; Huh-7
[22] = tested on: Hepatitis B virus; assay: Antiviral activity against Hepatitis B virus infected in human HepG2.2.15 cells at 10 to 100 uM by quantitative PCR; format: functional, organism-based; conditions: HepG2 2.2.15
Outline: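 HBV replication in HepG2.2.15 cells, measured by quantitative PCR. Highest concentration tested 10 to 100 μM.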

[23] = tested on: Respiratory syncytial virus; assay: Antiviral activity against Respiratory syncytial virus infected in human HeLa cells at 10 to 100 uM; format: functional, organism-based
Outline: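 RSV (LO strain) in HeLa/M cells, tetrazolium-based colorimetric read-out. Highest concentration tested 10 to 100 μM.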

[24] = tested on: Hepatitis C virus; assay: microbe, parasite or virus in culture; remark: listed apart in the source
[25] = tested on: PBMC; assay: Cytostatic activity against human PBMC cells assessed as incorporation of [3H]thymidine; format: ADME, cell-based; conditions: read-out: CS50 (the source's name)
[26] = tested on: Bovine viral diarrhea virus 1; assay: Antiviral activity against Bovine viral diarrhea virus 1 NADL infected in […] cells inhibition of virus-induced cytopathic effect at 10 to 100 uM; format: functional, organism-based; outline: as §5
[27] = tested on: Hepatitis C virus; assay: Antiviral activity against HCV 1a H77 infected in human HuH7 cells assessed as viral RNA level after 72 hrs by quantitative reverse transcriptase PCR; format: functional, organism-based, Hepacivirus hominis; conditions: genotype 1a H77, Huh-7, 72 h; outline: as §3

COc1ccc2c(O[C@@H]3C[C@H]4C(=O)N[C@]5(C(=O)NS(=O)(=O)C6CC6)C[C@H]5/C=C\CCCCN(C)C(=O)[C@@H]4C3)cc(-c3nc(C(C)C)cs3)nc2c1C [SIMEPREVIR]
AUC(0-inf) [1]: 1750 ng·h/mL
Ki [2]: 0.4 nM
Kp [3]: 0.5
AUC(0-t) at 24 h [4]: 7740 ng·h/mL
Kp [5]: 0.5
clearance [6]: 38.3 mL/min/kg
EC50 [7]: 25.2 nM
EC90 [7]: 118 nM
AUC(0-t) at 24 h [8]: 1740 ng·h/mL
CC50 [9]: 33000 nM
CC50 [10]: 47000 nM
CC50 [11]: 16000 nM
CC50 [12]: 16000 nM
EC50 [13]: 14.6 nM
Ki [14]: 0.5 nM
Kp [15]: 0.5
Tmax [16]: 2 h
EC50 [17]: 13 nM
EC90 [17]: 28.7 nM
EC50 ratio [18]: 1.8
Activity [19]: Non-toxic
Activity [20]: inactive
Activity [21]: inactive
Activity [22]: inactive
Activity [23]: inactive
EC50 ratio [24]: 1.4
GI50 [25]: 10000 nM
Activity [26]: inactive
EC50 [27]: 28.4 nM

Reference: ChEMBL document CHEMBL1671650, “In vitro activity and preclinical profile of TMC435350, a potent hepatitis C virus protease inhibitor” (Antimicrob Agents Chemother, 2009)
